Results published in ChEMBL document CHEMBL4680373, “Evaluation of 5-(Trifluoromethyl)-1,2,4-oxadiazole-Based Class IIa HDAC Inhibitors for Huntington's Disease” (ACS Med Chem Lett, 2021).
Values after ≈ are worked out from the molar mass of the structure shown.

Key:
[1] = Toxicity in CBAxC57BL/6J mouse assessed as effect on retropulsion at 10 to 100 mg/kg, po bid for 14.5 days; format: organism-based; details: in vivo, 348 h, dose 10-100 mg/kg, time 14.5 day
Procedure, shortened: (§1)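 R6/2 HD mice and wild-type littermates, male and female, were dosed orally b.i.d. at 10, 30 or 100 mg/kg or with vehicle for 14.5 days. Vehicle was 10% (w/v) hydroxypropyl-β-cyclodextrin in 50 mM citrate buffer. Body weight, body temperature, passive observations and active manipulation scores were recorded. Blood and brain were collected 2 h after the final dose.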

[2] = Intrinsic Clearance in mouse liver microsomes; format: ADME, Microsome; details: read-out: CLH
[3] = target: Muscarinic acetylcholine receptor M2 (Homo sapiens) (UniProt P08172); experiment: Displacement of [3H]AF-DX384 from human recombinant M2 receptor at 10 uM incubated for 1 hr by radiometric scintillation counting analysis
Chain of Muscarinic acetylcholine receptor M2 (Homo sapiens) (P08172 whole entry): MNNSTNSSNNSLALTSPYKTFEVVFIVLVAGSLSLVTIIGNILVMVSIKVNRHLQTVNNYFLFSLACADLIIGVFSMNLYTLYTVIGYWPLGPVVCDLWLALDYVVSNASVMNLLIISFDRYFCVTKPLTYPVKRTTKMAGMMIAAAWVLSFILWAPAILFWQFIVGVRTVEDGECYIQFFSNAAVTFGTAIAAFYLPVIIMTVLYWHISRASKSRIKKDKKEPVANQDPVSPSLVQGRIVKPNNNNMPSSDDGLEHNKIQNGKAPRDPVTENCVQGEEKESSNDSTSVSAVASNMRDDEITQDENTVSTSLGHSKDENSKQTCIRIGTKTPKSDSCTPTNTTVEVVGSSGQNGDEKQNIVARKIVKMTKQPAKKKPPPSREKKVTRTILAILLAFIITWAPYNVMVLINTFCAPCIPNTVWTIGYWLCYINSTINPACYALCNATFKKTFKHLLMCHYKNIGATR
Procedure, shortened: (§2)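 Broad selectivity panel of binding, cellular, functional and enzymatic assays run by a contract lab. Each test was done at a single 10 μM concentration and reported as percent inhibition.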

Cytochrome P450 1A2 = Cytochrome P450 1A2 (Homo sapiens, UniProt P05177); experiment: Inhibition of CYP1A2 in human liver microsomes using phenacetin as substrate incubated for 30 mins by LC-MS/MS analysis; format: ADME
Chain of Cytochrome P450 1A2 (P05177 whole entry): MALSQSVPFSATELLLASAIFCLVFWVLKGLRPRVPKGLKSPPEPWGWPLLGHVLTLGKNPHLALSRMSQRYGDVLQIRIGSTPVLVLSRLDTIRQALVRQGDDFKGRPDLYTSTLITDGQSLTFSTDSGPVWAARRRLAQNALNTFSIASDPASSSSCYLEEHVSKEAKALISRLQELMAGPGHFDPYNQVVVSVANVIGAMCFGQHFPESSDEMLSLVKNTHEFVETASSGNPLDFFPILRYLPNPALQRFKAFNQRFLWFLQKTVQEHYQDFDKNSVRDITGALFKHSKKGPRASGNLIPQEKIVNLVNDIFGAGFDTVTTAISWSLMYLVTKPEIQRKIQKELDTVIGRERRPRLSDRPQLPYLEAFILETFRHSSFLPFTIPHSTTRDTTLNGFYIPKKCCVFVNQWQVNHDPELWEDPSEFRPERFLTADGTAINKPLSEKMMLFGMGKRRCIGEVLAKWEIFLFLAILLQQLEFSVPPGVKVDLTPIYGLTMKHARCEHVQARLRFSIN

[4] = target: Cav1.2 (voltage-dependent L-type calcium channel subunit alpha-1C) (Rattus norvegicus, UniProt P22002); experiment: Displacement of [3H]Diltiazem from Cav1.2 in rat brain at 10 uM incubated for 120 mins by radiometric scintillation counting analysis; format: tissue-based; details: probe [3H]Diltiazem; procedure, shortened: as §2
Chain of Cav1.2 (voltage-dependent L-type calcium channel subunit alpha-1C) (P22002 whole entry): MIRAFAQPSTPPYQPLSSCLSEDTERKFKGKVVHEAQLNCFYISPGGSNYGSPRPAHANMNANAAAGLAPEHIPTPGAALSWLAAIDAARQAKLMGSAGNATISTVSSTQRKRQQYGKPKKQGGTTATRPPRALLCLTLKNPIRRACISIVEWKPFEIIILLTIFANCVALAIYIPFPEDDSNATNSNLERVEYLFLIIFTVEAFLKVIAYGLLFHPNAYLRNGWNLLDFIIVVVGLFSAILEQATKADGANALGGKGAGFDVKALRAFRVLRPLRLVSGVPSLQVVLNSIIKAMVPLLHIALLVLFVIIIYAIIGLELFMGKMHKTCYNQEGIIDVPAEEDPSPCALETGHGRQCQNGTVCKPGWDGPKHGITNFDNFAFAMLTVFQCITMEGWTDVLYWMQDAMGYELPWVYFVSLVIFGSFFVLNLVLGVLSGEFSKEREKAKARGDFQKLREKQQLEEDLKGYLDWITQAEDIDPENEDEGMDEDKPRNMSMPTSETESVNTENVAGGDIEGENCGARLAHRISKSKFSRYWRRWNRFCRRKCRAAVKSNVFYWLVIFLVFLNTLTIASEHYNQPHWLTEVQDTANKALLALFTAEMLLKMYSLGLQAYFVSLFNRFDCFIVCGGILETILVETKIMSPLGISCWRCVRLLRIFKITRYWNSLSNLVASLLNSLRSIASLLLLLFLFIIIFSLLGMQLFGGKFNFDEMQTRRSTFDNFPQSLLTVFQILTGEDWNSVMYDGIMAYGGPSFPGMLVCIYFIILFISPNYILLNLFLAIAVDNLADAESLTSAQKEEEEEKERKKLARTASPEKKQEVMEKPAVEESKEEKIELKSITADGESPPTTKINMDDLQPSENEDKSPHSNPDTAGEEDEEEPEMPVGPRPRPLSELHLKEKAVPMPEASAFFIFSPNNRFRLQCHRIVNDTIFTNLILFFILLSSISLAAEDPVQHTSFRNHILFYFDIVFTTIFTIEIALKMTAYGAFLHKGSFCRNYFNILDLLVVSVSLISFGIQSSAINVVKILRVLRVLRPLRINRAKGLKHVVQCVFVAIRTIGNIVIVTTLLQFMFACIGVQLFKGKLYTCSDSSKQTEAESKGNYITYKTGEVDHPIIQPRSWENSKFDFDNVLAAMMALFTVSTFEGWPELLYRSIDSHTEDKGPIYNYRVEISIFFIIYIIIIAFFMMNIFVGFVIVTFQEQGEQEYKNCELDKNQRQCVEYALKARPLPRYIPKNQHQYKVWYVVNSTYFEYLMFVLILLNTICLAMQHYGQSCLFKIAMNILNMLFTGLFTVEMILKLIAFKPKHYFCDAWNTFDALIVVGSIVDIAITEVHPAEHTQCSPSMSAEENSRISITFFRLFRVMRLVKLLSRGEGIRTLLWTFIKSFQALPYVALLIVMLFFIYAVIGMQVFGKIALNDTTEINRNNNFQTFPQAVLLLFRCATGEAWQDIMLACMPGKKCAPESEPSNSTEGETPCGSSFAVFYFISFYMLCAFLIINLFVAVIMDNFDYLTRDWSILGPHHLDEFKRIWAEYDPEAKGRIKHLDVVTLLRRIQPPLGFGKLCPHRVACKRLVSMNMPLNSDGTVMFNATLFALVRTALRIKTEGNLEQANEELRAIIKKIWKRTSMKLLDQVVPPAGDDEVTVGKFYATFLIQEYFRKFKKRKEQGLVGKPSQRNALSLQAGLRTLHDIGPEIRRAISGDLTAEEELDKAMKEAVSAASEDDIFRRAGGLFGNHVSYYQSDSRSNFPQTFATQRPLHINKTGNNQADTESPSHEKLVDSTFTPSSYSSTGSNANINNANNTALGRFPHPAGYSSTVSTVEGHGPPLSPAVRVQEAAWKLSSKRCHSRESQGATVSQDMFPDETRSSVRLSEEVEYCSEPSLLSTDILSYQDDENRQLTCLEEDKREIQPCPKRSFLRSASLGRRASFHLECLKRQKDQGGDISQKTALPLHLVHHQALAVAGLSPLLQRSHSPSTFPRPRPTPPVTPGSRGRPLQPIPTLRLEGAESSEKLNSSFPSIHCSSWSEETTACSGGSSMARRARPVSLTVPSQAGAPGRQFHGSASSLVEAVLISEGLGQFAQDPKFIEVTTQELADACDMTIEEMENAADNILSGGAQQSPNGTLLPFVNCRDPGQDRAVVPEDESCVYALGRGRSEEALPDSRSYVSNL

[5] = Volume of distribution in C57BL/6J mouse at 3.3 mg/kg, iv by LC-MS/MS analysis; format: ADME, organism-based; details: in vivo
Procedure, shortened: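 Fed male C57Bl/6 mice dosed once intravenously at 3.3 mg/kg and by oral gavage at 11.5 mg/kg. Compound levels were quantified to derive PK parameters.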

[6] = Toxicity in CBAxC57BL/6J mouse assessed as effect on irritability at 10 to 100 mg/kg, po bid for 14.5 days; format: organism-based; details: in vivo, 348 h, dose 10-100 mg/kg, time 14.5 day; procedure, shortened: as §1
[7] = Kinetic solubility of the compound; format: physicochemical; details: read-out: Kinetic_solubility
[8] = Time during which drug concentration exceeds the IC50 for inhibition of human Class 2A HDAC in C57BL/6J mouse brain at 100 mg/kg, po administered via gavage by LC-MS/MS analysis; format: organism-based; details: in vivo
Procedure, shortened: (§3)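 Single oral gavage doses of 10, 30 or 100 mg/kg were given to C57/BL6 mice. Brain and blood were sampled from 0.25 to 12 h and compound measured by LC-MS/MS. The time that total brain exposure stayed above the class IIa cellular IC50 was then estimated.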

[9] = target: Muscarinic acetylcholine receptor M2 (Homo sapiens, UniProt P08172); experiment: Displacement of [3H]AF-DX384 from human recombinant M2 receptor incubated for 1 hr by radiometric scintillation counting analysis
Chain of Muscarinic acetylcholine receptor M2 (P08172 whole entry): as the sequence (P08172 whole entry) above

[10] = In vivo inhibition of Class 2B HDAC in CBAxC57BL/6J mouse brain assessed as increase in tubulin acetylation at 30 to 100 mg/kg, po bid for 14.5 days by western blot analysis; format: organism-based; details: 348 h, dose 30-100 mg/kg, time 14.5 day
Procedure, shortened: (§4)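 R6/2 and wild-type littermate mice of both sexes were dosed orally b.i.d. for 14.5 days with 10, 30 or 100 mg/kg or vehicle (10% w/v hydroxypropyl-β-cyclodextrin in 50 mM citrate buffer). Half-brains were collected 2 h after the last dose. Dot blots measured global and H4K12 acetylation; Western blots measured H3, H4 and tubulin acetylation. Genotypes were pooled.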

[11] = Unbound fraction in mouse blood by equilibrium dialysis method; format: ADME, tissue-based
Procedure, shortened: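 Compound added to mouse blood; unbound fraction determined by equilibrium dialysis.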

[12] = Toxicity in CBAxC57BL/6J mouse assessed as effect on touch escape at 10 to 100 mg/kg, po bid for 14.5 days; format: organism-based; details: in vivo, 348 h, dose 10-100 mg/kg, time 14.5 day; procedure, shortened: as §1
Histone deacetylase 2 = Histone deacetylase 2 (Homo sapiens, UniProt Q92769); experiment: Inhibition of HDAC2 (unknown origin) using Ac-Arg-Gly-Lys(Ac) as substrate by fluorogenic assay
Chain of Histone deacetylase 2 (Q92769 whole entry): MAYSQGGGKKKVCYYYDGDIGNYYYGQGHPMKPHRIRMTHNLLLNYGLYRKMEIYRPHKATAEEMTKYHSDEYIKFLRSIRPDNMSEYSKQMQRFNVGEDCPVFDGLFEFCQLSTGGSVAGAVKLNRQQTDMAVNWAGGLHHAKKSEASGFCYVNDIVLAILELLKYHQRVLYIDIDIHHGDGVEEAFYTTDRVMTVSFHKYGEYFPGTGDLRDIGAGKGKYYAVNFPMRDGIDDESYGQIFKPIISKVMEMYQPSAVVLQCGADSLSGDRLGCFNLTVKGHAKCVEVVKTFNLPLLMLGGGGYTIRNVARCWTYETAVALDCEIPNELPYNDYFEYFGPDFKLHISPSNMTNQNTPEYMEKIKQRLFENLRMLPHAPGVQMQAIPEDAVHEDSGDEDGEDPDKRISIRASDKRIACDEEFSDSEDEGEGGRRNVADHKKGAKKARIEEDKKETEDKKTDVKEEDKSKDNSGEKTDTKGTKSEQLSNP

[13] = In vivo inhibition of Class 1 HDAC in C57BL/6J mouse brain assessed as increase in histone H3/H4 acetylation administered orally via gavage measured after 2 hrs by western blot analysis; format: organism-based; details: po, dose 10-100 mg/kg
Procedure, shortened: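 Brain samples were taken 2 h after single oral gavage doses (10, 30, 100 mg/kg). Western blots probed H3, H4 and tubulin acetylation, each normalized to its own total-protein band. Comparison was against samples taken 5 min after a 10 mg/kg dose.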

[14] = Toxicity in CBAxC57BL/6J mouse assessed as effect on stereotypy at 10 to 100 mg/kg, po bid for 14.5 days; format: organism-based; details: in vivo, 348 h, dose 10-100 mg/kg, time 14.5 day; procedure, shortened: as §1
[15] = target: Sigma non-opioid intracellular receptor 1 (Homo sapiens) (UniProt Q99720); experiment: Displacement of [3H](+)-pentazocine from human sigma1 receptor at 10 uM incubated for 120 mins by radiometric scintillation counting analysis; procedure, shortened: as §2
Chain of Sigma non-opioid intracellular receptor 1 (Homo sapiens) (Q99720 whole entry): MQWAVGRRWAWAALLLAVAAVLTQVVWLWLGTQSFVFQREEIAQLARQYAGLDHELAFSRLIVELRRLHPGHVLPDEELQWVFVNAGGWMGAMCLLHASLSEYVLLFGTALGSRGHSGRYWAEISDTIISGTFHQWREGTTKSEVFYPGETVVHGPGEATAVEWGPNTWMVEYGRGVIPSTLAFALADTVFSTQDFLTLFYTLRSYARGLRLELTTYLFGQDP

[16] = Time during which drug concentration exceeds the IC50 for inhibition of human Class 2A HDAC in C57BL/6J mouse brain at 30 mg/kg, po administered via gavage by LC-MS/MS analysis; format: organism-based; details: in vivo; procedure, shortened: as §3
Histone deacetylase 5 = Histone deacetylase 5 (Homo sapiens, UniProt Q9UQL6); experiment: Inhibition of HDAC5 (unknown origin) using Boc Lys(TFA) as substrate by fluorogenic assay
Chain of Histone deacetylase 5 (Q9UQL6 whole entry, canonical isoform): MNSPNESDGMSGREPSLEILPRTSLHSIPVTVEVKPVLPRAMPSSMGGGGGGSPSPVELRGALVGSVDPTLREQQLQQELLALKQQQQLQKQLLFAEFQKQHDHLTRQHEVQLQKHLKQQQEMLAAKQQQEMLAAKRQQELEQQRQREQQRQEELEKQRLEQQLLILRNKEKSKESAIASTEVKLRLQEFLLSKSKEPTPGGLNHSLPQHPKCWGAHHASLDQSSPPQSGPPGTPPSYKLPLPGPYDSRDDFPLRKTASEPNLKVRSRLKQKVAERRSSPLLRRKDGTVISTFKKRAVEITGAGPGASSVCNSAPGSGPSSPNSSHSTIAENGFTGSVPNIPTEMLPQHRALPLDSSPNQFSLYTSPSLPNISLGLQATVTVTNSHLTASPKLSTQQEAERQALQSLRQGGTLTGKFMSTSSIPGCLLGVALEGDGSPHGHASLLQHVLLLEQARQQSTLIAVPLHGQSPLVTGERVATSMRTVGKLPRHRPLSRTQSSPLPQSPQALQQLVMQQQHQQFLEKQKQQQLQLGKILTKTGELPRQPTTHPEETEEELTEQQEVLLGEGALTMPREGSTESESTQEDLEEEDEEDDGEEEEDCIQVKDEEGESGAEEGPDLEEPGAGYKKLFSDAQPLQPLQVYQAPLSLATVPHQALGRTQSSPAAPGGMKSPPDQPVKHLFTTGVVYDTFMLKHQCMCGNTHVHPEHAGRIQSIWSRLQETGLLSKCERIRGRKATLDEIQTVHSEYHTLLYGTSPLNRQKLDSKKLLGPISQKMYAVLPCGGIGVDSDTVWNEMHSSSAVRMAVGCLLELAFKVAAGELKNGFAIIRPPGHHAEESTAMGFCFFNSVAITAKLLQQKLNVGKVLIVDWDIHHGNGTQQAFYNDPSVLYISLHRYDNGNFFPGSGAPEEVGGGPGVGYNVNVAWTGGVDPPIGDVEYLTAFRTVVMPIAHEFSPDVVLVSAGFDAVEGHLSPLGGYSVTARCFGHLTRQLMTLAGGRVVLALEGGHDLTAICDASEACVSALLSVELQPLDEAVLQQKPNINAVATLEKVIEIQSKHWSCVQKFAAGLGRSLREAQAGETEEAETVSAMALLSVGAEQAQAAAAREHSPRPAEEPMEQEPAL
Procedure, shortened: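 Biochemical HDAC isoform assay with the artificial fluorogenic substrate Boc-Lys-(TFA)-AMC, which is specific to class IIa enzymes and HDAC8. IC50 taken as the geometric mean of three experiments.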

[17] = Stability of the compound in 10% (w/v) hydroxypropyl-beta-cyclodextrin in 50 mM citrate buffer at pH 5 measured over 30 days; format: physicochemical; details: pH 5, 720 h, time 30 day
[18] = In vivo inhibition of Class 1/2B HDAC in CBAxC57BL/6J mouse brain assessed as increase in global pan-acetylation at >=10 mg/kg, po bid for 14.5 days by dot blot technique; format: organism-based; details: 348 h, time 14.5 day; procedure, shortened: as §4
[19] = In vivo inhibition of Class 1 HDAC in CBAxC57BL/6J mouse brain assessed as increase in H4K12 acetylation at 30 to 100 mg/kg, po bid for 14.5 days by dot blot technique; format: organism-based; details: 348 h, dose 30-100 mg/kg, time 14.5 day; procedure, shortened: as §4
[20] = target: Muscarinic acetylcholine receptor M1 (Homo sapiens) (UniProt P11229); experiment: Displacement of [3H]pirenzapine from human recombinant M1 receptor at 10 uM incubated for 1 hr by radiometric scintillation counting analysis; procedure, shortened: as §2
[21] = Toxicity in CBAxC57BL/6J mouse assessed as effect on seizure at 10 to 100 mg/kg, po bid for 14.5 days; format: organism-based; details: in vivo, 348 h, dose 10-100 mg/kg, time 14.5 day; procedure, shortened: as §1
[22] = target: Muscarinic acetylcholine receptor M1 (Homo sapiens, UniProt P11229); experiment: Displacement of [3H]pirenzapine from human recombinant M1 receptor incubated for 1 hr by radiometric scintillation counting analysis
[23] = Toxicity in CBAxC57BL/6J mouse assessed as effect on provoked biting at 10 to 100 mg/kg, po bid for 14.5 days; format: organism-based; details: in vivo, 348 h, dose 10-100 mg/kg, time 14.5 day; procedure, shortened: as §1
Homo sapiens = species: Homo sapiens; experiment: Inhibition of sodium channel (unknown origin) at 10 uM; procedure, shortened: as §2

CLint scaled [2]: 86 mL/min/kg
inhibition [3]: > 80%
IC50 (Cytochrome P450 1A2): > 50 µM
Vd [5]: 3.8 L/kg
solubility kinetic [7]: 166 µM (≈ 63.5 µg/mL)
T>IC50 [8]: 14 h
Kd [9]: > 5 µM
fraction unbound [11]: 0.73
IC50 (Histone deacetylase 2): 27 µM
inhibition [15]: > 50%
T>IC50 [16]: 8 h
IC50 (Histone deacetylase 5): 0.02 µM
Stabilty [17]: Stable
inhibition [20]: > 80%
Kd [22]: > 5 µM
inhibition (Homo sapiens): > 50%
SMILES: C[C@H](CN1CCC[C@@H]1C)NC(=O)c1ccc(-c2noc(C(F)(F)F)n2)cc1
Activity [1]: Non-Toxic
inhibition at 2 h, 10 µM [4]: > 50%
Activity [6]: Non-Toxic
Activity [10]: Toxic
Activity [12]: Non-Toxic
Activity [13]: Toxic
Activity [14]: Non-Toxic
Activity [18]: Toxic
Activity [19]: Toxic
Activity [21]: Non-Toxic
Activity [23]: Non-Toxic
